We go through 17 substances from paper PMC9294072 (ACS chemical biology, 2022).

Where no end group is shown, it is not given here. [ ]: non-standard residue; d: D form. Arg(Me2a) = CN(C)C(=N)NCCC[C@H](N)C(=O)O; Arg(Me2s) = CN=C(NC)NCCC[C@H](N)C(=O)O; pS = N[C@@H](COP(=O)(O)O)C(=O)O

Experiment [1] concerns the target T1, hNatD (Homo sapiens, UniProt Q86UY6). Nature of the experiment: Continuous fluorescence-based acetylation assay. As to conditions: for fold decrease in kcat compared to H4-5 / fold reduction in kcat/Km compared to H4-5: normalized to wild-type H4-5. Type of experiment: biochemical. An outline of the steps:
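hNatD activity monitored continuously by fluorescence at 25 °C. All components except peptide were preincubated for 10 min, then the reaction was started with varying peptide concentrations. For AcCoA characterization, the peptide substrate was fixed at 50 μM. Readings were taken at 400–415 nm and 460–485 nm. Signal was converted to CoA via a standard curve, and initial velocities were fit to Michaelis-Menten or substrate-inhibition models. Run at least in duplicate.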

The target in experiment [2] is T1, hNatD. Nature of the experiment: MALDI-MS acetylation assay. Type of experiment: biochemical. As to conditions: relative to wild-type H4-5. An outline of the steps: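 Human NatD 50 nM with 50 µM AcCoA in 25 mM HEPES, 150 mM NaCl, pH 7.5, 25 °C. Reaction started by adding peptide in 2-fold dilutions. Cysteine peptides were pre-reduced with DTT and diluted in buffer containing 10 mM DTT. Timed aliquots were quenched 1:1 in 0.1% TFA and spotted with CHCA for MALDI-MS of acetylated product. Initial slopes were fitted to Michaelis-Menten or substrate-inhibition models, in duplicate.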

On to “R3Q: oncohistone H4/H2A pentapeptide with R3Q mutation (SGQGK-NH2)”, for which, in the experiment with hNatD [1] (fluorescence assay), the “fold decrease in kcat compared to H4-5” value was 3 fold and the “fold reduction in kcat/Km compared to H4-5” value (“fold reduction … to H4-5” for short) is recorded as 200 fold.

For the substance CGRGK [S1C], the “fold reduction … to H4-5” value at hNatD [2] is given as ~ 100 fold.

For the substance “H4R3me2a: H4 pentapeptide with Arg3 asymmetric dimethylation (SG[Arg(Me2a)]GK-NH2; UniProt P62805 2-6, looked up, fragment)”, the “fold reduction … to H4-5” value in the experiment with hNatD [1] (fluorescence assay) stood at 8 fold.

Regarding “S1L: oncohistone H4/H2A pentapeptide with S1L mutation (LGRGK-NH2)”, in the experiment with hNatD [1] (fluorescence assay), the “fold decrease in kcat compared to H4-5” value was found to be 5 fold.

On to SGRGA, for which the “fold difference in kcat and kcat/Km compared to H4-5” value on hNatD [1] (SMARCD2-derived pentapeptide vs H4-5 (also H2A-5)) is “less than 2 fold”.

On to “G4D: oncohistone H4/H2A pentapeptide with G4D mutation (SGRDK-NH2)”, for which, in the experiment with hNatD [1] (fluorescence assay), the “fold decrease in kcat compared to H4-5” value was “less than 2 fold”.

In the case of “S1F: oncohistone H4/H2A pentapeptide with S1F mutation (FGRGK-NH2)”, the “fold reduction … to H4-5” value with hNatD [2] is “over 1,000 fold”.

With “H4pS1: H4 pentapeptide with Ser1 phosphorylation ([pS]GRGK-NH2)”, in the experiment with hNatD [1] (fluorescence assay), the “fold decrease in kcat compared to H4-5” value was 2.3 fold and the “fold reduction … to H4-5” value was “over 100 fold”.

For “H2A-12: C-terminal truncated H2A synthetic peptide, 12 residues (SGRGKQGGKARA-NH2; UniProt P0C0S8 2-13, looked up, fragment)”, the “fold reduction in kcat/Km compared to corresponding H4 peptides” value with hNatD [1] (H2A peptide vs H4 peptide of the same length) is “about 4 fold”.

With “G4S: oncohistone H4/H2A pentapeptide with G4S mutation (SGRSK-NH2)”, in the experiment with hNatD [1] (fluorescence assay), the “fold decrease in kcat compared to H4-5” value amounted to 7 fold and the “fold reduction … to H4-5” value is given as 17 fold.

Consider “H4K5ac: H4 pentapeptide with Lys5 acetylation (SGRGK(Ac)-NH2)”, for which the “kinetic parameters relative to unmodified H4-5 (in words)” value in the experiment with hNatD [1] (fluorescence assay, compared to H4-5) is recorded as “comparable kinetic parameters”.

For the substance SGCGK [R3C], at hNatD [2], the “fold reduction … to H4-5” value is given as 17 fold.

With “H4R3me2s: H4 pentapeptide with Arg3 symmetric dimethylation (SG[Arg(Me2s)]GK-NH2)”, in the experiment with hNatD [1] (fluorescence assay), the “fold reduction … to H4-5” value is on record as 17 fold.

In the case of “H4R3me1: H4 pentapeptide with Arg3 monomethylation (SG[Rme1]GK-NH2; UniProt P62805 2-6, looked up, fragment)”, the “fold reduction … to H4-5” value with hNatD [1] (fluorescence assay) is listed as 3.6 fold.

As to “G4V: oncohistone H4/H2A pentapeptide with G4V mutation (SGRVK-NH2)”, the “fold higher kcat/Km for G4V than G4D” value in the experiment with hNatD [1] (G4V relative to G4D) is given as 7 fold. Besides, the “fold decrease in kcat compared to H4-5” value with hNatD [1] (fluorescence assay) is on record as “less than 2 fold”.

In the case of “G2E: oncohistone H4/H2A pentapeptide with G2E mutation (SERGK-NH2)”, in the experiment with hNatD [1] (fluorescence assay), the “fold decrease in kcat compared to H4-5” value was determined as 3 fold.

As for “R3H: oncohistone H4/H2A pentapeptide with R3H mutation (SGHGK-NH2)”, in the experiment with hNatD [1] (fluorescence assay), the “fold decrease in kcat compared to H4-5” value was determined as 1.5 fold and the “fold reduction … to H4-5” value was determined as 6.5 fold.
